Assay results from ChEMBL document CHEMBL1123413, “Synthesis and biological evaluation of 1-(1,2-benzisothiazol-3-yl)- and (1,2-benzisoxazol-3-yl)piperazine derivatives as potential antipsychotic agents” (J Med Chem, 1986).

Tests used:
Rattus norvegicus [1] = species: Rattus norvegicus; assay: Inhibition of conditioned avoidance response (CAR); format: functional
In short: (§1)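 Rats trained to avoid an electric shock, test compound given orally, and block of the conditioned avoidance response scored. ED50 (mg/kg, po) with fiducial limits by the method of Berkson.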

[2] = molecular target: T1, Adrenergic receptor alpha-1 (Rattus norvegicus, UniProt P15823+P23944+P43140)
T1 sequence (P15823 whole entry): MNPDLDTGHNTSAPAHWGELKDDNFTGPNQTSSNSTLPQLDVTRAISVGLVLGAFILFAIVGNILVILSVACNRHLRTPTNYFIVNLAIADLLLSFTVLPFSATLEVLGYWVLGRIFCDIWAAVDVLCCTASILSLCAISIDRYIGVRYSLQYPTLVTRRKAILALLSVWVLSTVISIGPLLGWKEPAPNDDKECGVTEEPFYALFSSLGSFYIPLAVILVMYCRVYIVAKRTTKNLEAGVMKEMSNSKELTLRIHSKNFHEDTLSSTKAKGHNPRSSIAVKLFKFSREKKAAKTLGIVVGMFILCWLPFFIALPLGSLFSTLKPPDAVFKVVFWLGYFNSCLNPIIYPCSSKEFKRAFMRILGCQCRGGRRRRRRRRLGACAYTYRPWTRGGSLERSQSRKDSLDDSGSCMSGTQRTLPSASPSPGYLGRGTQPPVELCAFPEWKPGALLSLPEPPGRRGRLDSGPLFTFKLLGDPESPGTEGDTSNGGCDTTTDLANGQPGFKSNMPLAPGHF
T1 sequence (P23944 whole entry): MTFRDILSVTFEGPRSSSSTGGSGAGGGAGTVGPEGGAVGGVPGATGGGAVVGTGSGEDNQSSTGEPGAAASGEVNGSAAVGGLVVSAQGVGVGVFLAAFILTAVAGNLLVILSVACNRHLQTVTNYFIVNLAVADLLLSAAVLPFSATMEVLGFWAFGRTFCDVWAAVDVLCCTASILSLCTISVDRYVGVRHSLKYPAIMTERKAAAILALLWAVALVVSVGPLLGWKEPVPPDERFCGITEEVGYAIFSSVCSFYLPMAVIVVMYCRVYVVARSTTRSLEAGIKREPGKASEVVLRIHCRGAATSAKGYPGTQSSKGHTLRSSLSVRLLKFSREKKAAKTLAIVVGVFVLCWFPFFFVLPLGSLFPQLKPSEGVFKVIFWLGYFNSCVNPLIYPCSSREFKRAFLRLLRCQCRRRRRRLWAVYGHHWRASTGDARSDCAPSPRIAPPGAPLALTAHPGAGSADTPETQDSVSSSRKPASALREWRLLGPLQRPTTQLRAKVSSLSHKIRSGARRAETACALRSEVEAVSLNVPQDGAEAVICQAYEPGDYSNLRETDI
T1 sequence (P43140 whole entry): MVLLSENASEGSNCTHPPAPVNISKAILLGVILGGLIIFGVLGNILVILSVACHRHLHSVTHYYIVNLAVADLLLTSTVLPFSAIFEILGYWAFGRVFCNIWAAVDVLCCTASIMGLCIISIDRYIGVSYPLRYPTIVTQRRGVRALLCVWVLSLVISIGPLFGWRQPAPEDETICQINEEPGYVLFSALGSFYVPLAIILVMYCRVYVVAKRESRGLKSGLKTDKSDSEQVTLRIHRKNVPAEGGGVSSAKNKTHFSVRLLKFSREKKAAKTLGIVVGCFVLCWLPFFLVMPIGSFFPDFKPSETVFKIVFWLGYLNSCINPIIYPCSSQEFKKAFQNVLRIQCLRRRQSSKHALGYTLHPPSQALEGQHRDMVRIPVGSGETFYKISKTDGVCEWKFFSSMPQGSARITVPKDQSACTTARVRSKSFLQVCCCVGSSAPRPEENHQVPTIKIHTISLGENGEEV

D(2) dopamine receptor = D(2) dopamine receptor (Rattus norvegicus, UniProt P61169); assay: In vitro affinity for rat striatal Dopamine receptor D2 labeled with [3H]spiperone
Rattus norvegicus [3] = species: Rattus norvegicus; assay: Compound was tested for its ability to induce catalepsy in rats.; format: functional
In short: (§2)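 Catalepsy was induced in rats with orally dosed compound as a predictor of extrapyramidal liability. ED50 (mg/kg, po) with fiducial limits by Berkson's method.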

Rattus norvegicus [4] = species: Rattus norvegicus; assay: Compound was tested for its ability to induce catalepsy in rats; format: functional; in short: as §2
Rattus norvegicus [5] = species: Rattus norvegicus; assay: Compound was tested for the inhibition of apomorphine-induced stereotype; format: functional
In short: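 In rats, oral test compound was scored for block of apomorphine-induced stereotypy as an in vivo dopamine-system measure. ED50 (mg/kg, po) and fiducial limits by Berkson's method.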

Rattus norvegicus [6] = species: Rattus norvegicus; assay: Compound was tested for inhibition of conditioned avoidance response (CAR ); format: functional; in short: as §1
[7] = molecular target: GABA-A receptor; anion channel; assay: Inhibition of [3H]muscimol binding to Gamma-aminobutyric acid (GABA-A) receptor; format: protein-complex assay, Rattus norvegicus
[8] = Lethal dose after peroral administration in mouse; format: toxicity, organism-based; conditions: in vivo, po
Mus musculus [9] = assay: Compound was tested for inhibition of spontaneous motor activity in mouse when administered perorally; format: functional; conditions: po
Mus musculus [10] = assay: Compound was tested for inhibition of physostigmine lethality in mouse when administered perorally; format: functional; conditions: po
In short: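 Groups of 10 nonfasted male mice dosed orally with test compound (initial 100 mg/kg) or vehicle (distilled H2O or 0.5% methocel). At 30 min, physostigmine given ip at 1.25 mg/kg, and lethality followed for up to 1 h. Active compounds retested at lower doses, 10 mice/dose, for dose response. ED50 by Berkson's method.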

Mus musculus [11] = assay: Compound was tested for inhibition of norepinephrine lethality in mouse when administered perorally; format: functional; conditions: po
In short: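 Groups of 10 nonfasted male mice dosed orally with test compound (initial 100 mg/kg) or vehicle (distilled H2O or 0.5% methocel). Active compounds retested at lower doses, 10 mice/dose, for dose response. ED50 by Berkson's method.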

[12] = Binding affinity against histamine receptor was measured using radioligand ([3H]-pyrilamine) binding assay
Rattus norvegicus [13] = assay: Compound was tested for inhibition of hexobarbatial potentiation in rat when administered perorally; format: functional; conditions: po
In short: (§3)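 Nonfasted male rats given test drug orally, vehicle distilled H2O or 0.5% methocel. Hexobarbital sodium (40 mg/kg) or EtOH (10 mL of 20% solution/kg) given ip at 15, 30, 60 or 120 min postdrug, controls 15 min after vehicle. Loss of righting reflex lasting 1 min scored over about 10–15 min. Dose response at time of peak effect, 10 rats/dose. ED50 and fiducial limits by Berkson's method.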

Rattus norvegicus [14] = assay: Compound was tested for inhibition of ethanol potentiation in rat when administered perorally; format: functional; conditions: po; in short: as §3
Rattus norvegicus [15] = assay: Compound was tested for inhibition of spontaneous motor activity in rat when administered perorally; format: functional; conditions: po

D(2) dopamine receptor, sequence (P61169 whole entry): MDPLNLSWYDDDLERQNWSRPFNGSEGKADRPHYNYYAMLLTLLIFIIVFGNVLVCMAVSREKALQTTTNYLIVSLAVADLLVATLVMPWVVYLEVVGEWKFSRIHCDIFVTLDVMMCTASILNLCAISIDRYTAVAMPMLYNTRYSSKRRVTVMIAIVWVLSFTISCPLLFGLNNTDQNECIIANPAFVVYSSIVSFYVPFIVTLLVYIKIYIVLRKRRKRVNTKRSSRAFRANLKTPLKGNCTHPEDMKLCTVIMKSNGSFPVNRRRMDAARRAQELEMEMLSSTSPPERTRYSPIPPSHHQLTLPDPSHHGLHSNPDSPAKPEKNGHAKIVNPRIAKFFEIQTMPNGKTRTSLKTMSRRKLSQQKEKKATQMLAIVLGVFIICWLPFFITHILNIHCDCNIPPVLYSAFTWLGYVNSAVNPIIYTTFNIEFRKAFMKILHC

IC50 [2]	IC50 (D(2) dopamine receptor)	Compound	ED50 (Rattus norvegicus [1])	ED50 (Rattus norvegicus [3])	further results
3 nM	145 nM	O=C1CC2(CCCC2)CC(=O)N1CCCN1CCN(c2nsc3ccccc23)CC1	> 100 mg/kg		
	> 1000 nM	O=C1SC2(CCCC2)C(=O)N1CCCCN1CCCN(c2noc3ccccc23)CC1	> 100 mg/kg		
33 nM	440 nM	O=C1CSC(=O)N1CCCCN1CCN(c2noc3ccc(Cl)cc23)CC1	> 100 mg/kg		
1 nM	240 nM	O=C1CSC(=O)N1CCCCN1CCN(c2noc3ccccc23)CC1	8.3 mg/kg	11.7 mg/kg	
2 nM	30 nM	OC(CCCN1CCN(c2noc3ccccc23)CC1)c1ccc(F)cc1 (stereo not given)	1 mg/kg	2.2 mg/kg	ED50 (Rattus norvegicus [5]): 2.3 mg/kg
0.9 nM	53 nM	Cl.O=C1CSC(=O)N1CCCCN1CCN(c2nsc3ccccc23)CC1			ED50 (Rattus norvegicus [6]): 27.8 mg/kg
7 nM	25 nM	O=C1CC2(CCCC2)CC(=O)N1CCCCN1CCN(c2noc3ccccc23)CC1	10.6 mg/kg	68.2 mg/kg	ED50 (Rattus norvegicus [5]): 20.2 mg/kg

Further lines, the compound ahead of its results:

Compound	IC50 [2]	IC50 (D(2) dopamine receptor)	ED50 (Rattus norvegicus [1])	ED50 (Rattus norvegicus [3])	further results
Cl.c1ccc2c(N3CCNCC3)noc2c1	165 nM	> 1000 nM	> 100 mg/kg		
O=C1CC2(CCCC2)CC(=O)N1CCCCN1CCN(c2noc3cc(Cl)ccc23)CC1	5 nM	59 nM	26 mg/kg		
Cl.c1ccc2c(N3CCNCC3)nsc2c1	510 nM	> 1000 nM	> 100 mg/kg		
O=C(CCCN1CCN(c2nsc3ccccc23)CC1)c1ccc(F)cc1	8 nM	10 nM	7.4 mg/kg		ED50 (Rattus norvegicus [4]): 16.4 mg/kg
O=C1SC2(CCCC2)C(=O)N1CCCCN1CCN(c2noc3ccccc23)CC1		78 nM	8.1 mg/kg	21.5 mg/kg	
OC(CCCN1CCN(c2nsc3ccccc23)CC1)c1ccc(F)cc1 (stereo not given)	2 nM	2 nM	2.4 mg/kg		ED50 (Rattus norvegicus [4]): 5 mg/kg
CN1CCN(C2=Nc3cc(Cl)ccc3Nc3ccccc32)CC1 [CLOZAPINE]				> 200 mg/kg	IC50 [7]: > 1000 nM; LD50 [8]: 219 mg/kg; ED50 (Mus musculus [9]): 1.9 mg/kg; ED50 (Mus musculus [10]): 5.4 mg/kg; ED50 (Mus musculus [11]): 3.5 mg/kg; IC50 [12]: 18 nM; ED50 (Rattus norvegicus [13]): 1.69 mg/kg; ED50 (Rattus norvegicus [14]): 3.23 mg/kg; ED50 (Rattus norvegicus [15]): 17.5 mg/kg
